Assay outcomes from PubChem.
ERa coact pot – enhances coactivator binding to human estrogen receptor alpha. coactivator binding (% of control), % at 25.6 µM. TR-FRET ERalpha-LBD/SRC-Cy5 coactivator binding, 2 h; 100 = basal binding, no effect. 86,000 compounds, 1.3% hits. AID 639. P03372; in the data active means activity above about 200%;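 further: binding measured in presence of low estradiol as agonist stimulus; 0% = peptide alone without receptor and 100% = receptor with peptide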
ERa SRC1 inh – blocks coactivator binding to human estrogen receptor alpha. 86,000 compounds, 1.7% hits. inhibition, % at 25.6 µM. TR-FRET ER-alpha LBD / SRC-1 peptide, estradiol-bound. AID 629; in the data active means inhibition above about 50%;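 further: 0% = receptor plus peptide control and 100% = peptide only without receptor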
ERb SRC1 inh – blocks coactivator binding to human estrogen receptor beta | TR-FRET ER-beta LBD / SRC1-Cy5 peptide binding; receptor agonist-loaded with 1 µM estradiol | inhibition, % at 25.6 µM | 86,000 compounds, 1.3% hits | AID 633;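 active means compounds whose percent inhibition of the receptor-coactivator binding signal exceeds about 50% in the single-dose screen, limit read from the data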;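 further: 0% = receptor plus peptide wells without compound and 100% = peptide-only wells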
SF-1 act – SF-1 (human) activation | Q13285 | CHO-K1 Gal4-SF-1 LBD luciferase reporter; % increase over DMSO SF-1-specific signal | activation, % at 10 µM | 65,000 compounds, 1.9% hits;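 active means activation above the mean activation of all tested compounds plus 3 SD, cut at about 50% in these data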
Target sequence (Q13285 whole entry, looked up, the tested form may be a part): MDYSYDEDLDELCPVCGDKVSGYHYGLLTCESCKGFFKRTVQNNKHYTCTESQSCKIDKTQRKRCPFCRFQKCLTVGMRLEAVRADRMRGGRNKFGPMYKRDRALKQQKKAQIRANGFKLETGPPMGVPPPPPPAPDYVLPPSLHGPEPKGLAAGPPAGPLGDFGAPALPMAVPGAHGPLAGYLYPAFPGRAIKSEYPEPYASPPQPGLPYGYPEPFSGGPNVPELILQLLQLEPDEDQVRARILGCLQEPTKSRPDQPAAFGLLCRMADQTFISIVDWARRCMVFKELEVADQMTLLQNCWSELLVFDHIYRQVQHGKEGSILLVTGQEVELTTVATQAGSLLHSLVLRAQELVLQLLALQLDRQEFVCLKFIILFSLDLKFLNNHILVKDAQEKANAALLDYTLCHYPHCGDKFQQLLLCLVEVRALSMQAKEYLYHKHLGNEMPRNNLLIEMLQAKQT
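Test system: CHO-K1 cells co-transfected with Gal4 DBD–human SF-1 LBD, 5xGal4 luciferase reporter. Quantity: 4,000 cells per well. Compound: 10 µM only. Incubation: compound added 1 h post-seeding, 20 h exposure at 37 °C, 5% CO2. Detection: SteadyLite luciferase luminescence. Replication: one test per compound.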
RORa activator – RORA (human) activation; CHO-K1 Gal4-RORA LBD luciferase reporter, luminescence; percent increase over mock-subtracted basal signal; P35398; 65,000 compounds, 1.5% hits; activation, % at 10 µM;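 active means activation above the mean of all tested compounds plus 3 SD, cut at about 49% in these data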;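 further: 0% = DMSO-treated RORA cells and 100% = added signal equal to DMSO minus mock-transfected cells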
BAP1 inh – human BAP1 deubiquitinase inhibition; AID 436; calls only at 20 µM; 72,000 compounds, 0.48% hits; Q92560; recombinant BAP1, Ub-AMC hydrolysis fluorescence kinetic; active compounds read low;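 active means activity remaining at or below 50% of control, provided the compound also passes the data quality filters; inactive means the rest, including low values that fail the filters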;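 further: 100% = DMSO wells rate and 0% = substrate alone blank rate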
* marks the source's active call; other numbers are inactive results; i = inactive; . = not tested or not shown; + = active, no number; [ ] = another dose, or the depositor's remark. Rows were chosen to be rich in hits. Some 5.1% of all compounds tested hit in one or more screens of this group.

SMILES	ERa coact pot	ERa SRC1 inh	ERb SRC1 inh	SF-1 act	RORa activator	BAP1 inh
COc1ccc(S(=O)(=O)NCc2ccco2)cc1C(=O)O	.	.	.	.	.	i
CCNc1cc2n(c(=O)n1)CCc1cc(OC)c(OC)cc1-2	98	-8	-2	-7	-18	.
Cc1ccc(N2C(=O)c3cc4cccc(Br)c4cc3C2=O)cc1	.	.	.	.	.	i
Cc1cc(OCC(=O)Nc2cc3nn(-c4ccccc4)nc3cc2C)ccc1Cl	.	.	.	.	.	i
COc1ccc(N2CC(C(=O)O)CC2=O)cc1 (configuration not stated)	107	-23	71*	.	.	.
CCc1nc(SCC(=O)Nc2cc(C)on2)c2c(C)c(C)sc2n1	234*[fluorescence artefact?]	9	27	11	-5	i
CC(=O)c1cccc(NC(=O)Cc2cccs2)c1	29	84*	73*[fluorescence artefact?]	-11	1	i
Cc1ccccc1NC(=O)C(c1ccccc1)N1CCOCC1 (configuration not stated)	.	.	.	.	.	i
CCN(CC)C(=O)C1CC(=O)N(c2ccc(F)c(Cl)c2)C1 (configuration not stated)	101	4	67*[fluorescence artefact?]	1	28	i
NC(=O)/C(=N\OC(=O)c1ccco1)c1nc(-c2ccc(Br)cc2)cs1	86	66*[fluorescence artefact?]	47	.	.	.
CC(C)(C)NC(=O)c1cc2nc3c(c(C(F)(F)F)n2n1)CCc1ccccc1-3	.	.	.	.	.	i
COC(=O)c1cc(NC(=O)c2ccc(Cn3cc(Cl)cn3)o2)cc(C(=O)OC)c1	100	58*[fluorescence artefact?]	28	-15	-15	i
Cn1c(=O)c2c(nc(Oc3cccc(C4Nc5ccc6ccccc6c5C5=C4C(=O)CC(C)(C)C5)c3)n2C)n(C)c1=O (configuration not stated)	.	.	.	.	.	i
CC1(C)Cc2ccccc2-c2nnc(SCC(=O)N3CCc4ccccc43)n21	293*[fluorescence artefact?]	43	33	2	-15	.
O=C(/C=C1\NC2(CCCC2)Cc2ccccc21)N1CCOCC1	98	-2	83*[fluorescence artefact?]	7	-7	i
Cc1ccc(OCCSc2nc3ccccc3n2CCO)c(C(C)C)c1	.	.	.	.	.	i
O=S(=O)(NCc1ccc(Br)cc1)c1ccc(F)cc1	.	.	.	.	.	i
c1ccc(-c2cnc(CSc3nnc4ccccn34)o2)cc1	87	4	-1	71*	17	i
CC#CCCCC(=O)Nc1cccc(C(=O)O)c1	90	3	3	9	56*	i
CCOC(=O)C(C)n1cnc2sc3c(c2c1=O)CCC3 (configuration not stated)	108	17	41	-4	2	i
Cc1cc(NC(=O)CSc2nc(C3CC3)nc3sc(C)c(C)c23)no1	174	-4	11	.	.	.
CCC(C)NC(=O)CSc1nc2ccsc2c(=O)n1-c1ccc(OC)cc1 (configuration not stated)	98	-1	8	.	.	.
CC(C)(C)n1ncc2c(=O)n(CC(=O)NCc3ccco3)cnc21	96	17	16	50*	38	i
Nc1c(Cl)cc(Cl)cc1C(=O)OCC(=O)NC1CC1	59	40	55*	.	.	.
COc1ccc2c(c1OC)C(=O)N1c3cccc(Cl)c3C(=O)OC21 (configuration not stated)	123	10	6	-3	1	i
SMILES	ERa coact pot	ERa SRC1 inh	ERb SRC1 inh	SF-1 act	RORa activator	BAP1 inh
Cc1ccc(C(c2sc3nc(C)nn3c2O)N2CCN(c3ccccc3F)CC2)cc1 (configuration not stated)	107	-2	72*[fluorescence artefact?]	-9	26	i
Cc1nn(-c2ccccc2)c(C)c1C(=O)OC/C(O)=C(\C#N)c1nc2ccccc2[nH]1	60	56*[fluorescence artefact?]	23	4	28	.
CCOC(=O)c1c(NC(=O)CSc2nnc(C)c(=O)[nH]2)sc2c1CCN(C)C2	.	.	.	.	.	i
O=C(Cc1ccc(Cl)cc1)Nc1ccc2oc(-c3ccncc3)nc2c1	456*	5	8	-7	10	i
COc1cc2nc(NC(=O)c3ccccc3)[nH]c(=O)c2cc1OC	124	0	-1	6	2	i
CCN(CC)c1ccc(C(=O)Nc2nc3ccc4nc(C)sc4c3s2)cc1	.	.	.	.	.	i
CC1=C(C(=O)OCC2CCCCC2)C(c2cccc(Cl)c2)NC(=O)N1 (configuration not stated)	.	.	.	.	.	i
COCCCN(C(C)=O)c1nc(-c2ccccc2)cs1	.	.	.	79*	35	i
Brc1ccc(-c2cnc(-c3cccs3)o2)cc1	124	-1	2	52*	13	.
O=C(NC1CCCCC1)c1cc2nc3c(c(C(F)(F)F)n2n1)CCCC3	91	0	30	50*	34	i
Cc1cc2nn(-c3ccccc3)nc2cc1NC(=O)c1ccc(Br)o1	.	.	.	.	.	i
COc1ccc(C(=O)Nc2ccc(N3CCCC3)cc2)cc1	24	84*[fluorescence artefact?]	41	.	.	.
OC1(c2cccc(C(F)(F)F)c2)CCN(c2ccc(-c3ccccc3)nn2)CC1	119	1	4	38	66*	i
CCCCSc1nnc2c(n1)[nH]c1ccccc12	157	56*	44	.	.	.
CSc1nc(N2CCOCC2)c2c3c(sc2n1)CCC3	78	18	62*[fluorescence artefact?]	-2	8	.
Cc1cc(C)c2nc(-c3ccccn3)cc(C(=O)NCc3ccco3)c2c1	83	66*	63*[fluorescence artefact?]	-28	-12	i
COc1ccc(OC)c(NC2OC(=O)c3c2ccc(OC)c3OC)c1 (configuration not stated)	.	.	.	.	.	i
O=C(Nc1ccc2c(c1)nc1n2CCOC1)c1ccco1	122	2	-12	42	7	i
Cc1csc(SCCN2C(=O)c3ccccc3C2=O)n1	96	2	14	65*	73*	i
CCOC(=O)C1=C(O)/C(=C/c2ccc(CNC(=O)C(=O)Nc3ccc(C)cc3)o2)N=C1C	110	55*[fluorescence artefact?]	47	.	.	.
O=C(c1ccc2c(=O)n(Cc3ccc4c(c3)OCO4)c(=S)[nH]c2c1)N1CCCCC1	97	-18	-9	8	-9	i
Cc1c(NC(=O)c2ccc(F)cc2[N+](=O)[O-])c(=O)n(-c2ccccc2)n1C	.	.	.	.	.	i
Cc1cccc(-n2cnc3cc(C(=O)N4CCCCC4)ccc32)c1	.	.	.	55*	16	i
Cn1c(-c2sc3cc(C(F)(F)F)cnc3c2-c2cccnc2)n[nH]c1=S	108	-8	-2	.	.	.
CC(C)CCOC(=O)c1ccc(NC(=O)c2ccc([N+](=O)[O-])cc2)cc1	.	.	.	.	.	i
Cc1ccc(C(=O)Nc2ccc3c(c2)CCC3)o1	102	-4	26	59*	16	.
O=C(NCc1ccco1)Nc1ccc(Br)cc1Cl	104	-5	-4	60*	57*	i
